This is one part of a sample in which hits are shown more often than they occur.
UPR XBP1 act: adaptive UPR (XBP1) activation | CHO-XBP1 luciferase reporter, IRE1-XBP1 UPR activation, luminescence; percent of tunicamycin response, DMSO as zero | AID 463104 | activation, % at 20 µM | hit rate 0.33% among 330,000;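 active = versus positive control, 20 µM dose yields 30% or more activation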;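 also: 100% = tunicamycin at 10 µg/mL and 0% = DMSO only wells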
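Signal: luciferase luminescence; Assay system: CHO-XBP1 luciferase reporter cells; Amount: one thousand reporter cells per well; Dosing: 20 µM single concentration, DMSO 1%; Benchmarks: high control tunicamycin 10 µg/mL final, low control DMSO vehicle only; Schedule: 6 h compound exposure at 37 °C, 5% CO2; Evaluation: percent activation relative to tunicamycin reference.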
B2AR ag: human beta-2 adrenergic receptor agonism by FAP | AID 504454 | hit rate 0.43% among 340,000 | P07550 | Am2.2-beta2AR cells, FAP receptor internalization, flow cytometry | response, % (test concentration not listed);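 active = response above a set limit, near 3 SD of response in nonfluorescent compounds, cut at about 42% in these data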
Target sequence (P07550 whole entry, looked up): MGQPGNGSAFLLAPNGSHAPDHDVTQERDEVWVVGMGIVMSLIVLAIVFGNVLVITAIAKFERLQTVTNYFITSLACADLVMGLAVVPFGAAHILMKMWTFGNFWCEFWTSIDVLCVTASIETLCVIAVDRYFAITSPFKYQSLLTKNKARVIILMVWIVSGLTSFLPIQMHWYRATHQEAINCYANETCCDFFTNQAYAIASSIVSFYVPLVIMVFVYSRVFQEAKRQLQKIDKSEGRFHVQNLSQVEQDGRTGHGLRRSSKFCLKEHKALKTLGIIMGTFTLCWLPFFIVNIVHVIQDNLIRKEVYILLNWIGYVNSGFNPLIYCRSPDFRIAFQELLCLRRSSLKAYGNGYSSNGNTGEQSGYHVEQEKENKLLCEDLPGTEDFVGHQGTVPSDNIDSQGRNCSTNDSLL
CHOP inh: inhibitors of CHOP induction in ER stress response; CHO-K1 CHOP-promoter luciferase, tunicamycin-induced, 15-18 h; inhibition, % at 10 µM; hit rate 3.8% among 220,000;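 active = compounds that reduced the stress-induced luciferase reporter signal by more than about 70% of percent inhibition, limit read from the data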;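 also: 0% = tunicamycin plus vehicle and 100% = wells without tunicamycin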
CHOP UPR activ: apoptotic UPR (CHOP) activation | CHO-CHOP luciferase reporter, luminescence; percent of tunicamycin response over DMSO baseline | activation, % at 10 µM | hit rate 0.34% among 330,000;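 active = at 10 µM dose, activation of 40% or more, normalized to positive control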;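 also: 100% = tunicamycin at 10 µg/mL and 0% = DMSO alone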
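assay system = CHO CHOP reporter cells | amount = 500 CHO-CHOP cells per well | buffer or medium = F12 with 10% FBS | incubation = 16-18 h cell attachment, then 6 h compound exposure, 37 °C | detection = luminescence read with Steady-Glo | read-out = percent activation relative to tunicamycin control | controls = tunicamycin high control, DMSO low control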
pCIP destab: p/CIP protein destabilization | hit rate 0.01% among 290,000 | AID 1984 | Q05BA5 | F442A p/CIP-EGFP cells, EGFP fluorescence, 16 h | decrease of EGFP signal, % at 10 µM;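 active = EGFP signal decrease of at least 30% at 10 µM or well 3 SD below plate mean, unless failing retest; inactive = the rest, including hits failing retest or dose response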
Dynein cargo inh: dynein cargo transport inhibition; hit rate 0.47% among 220,000; z-score, hits read low; AID 1381; 3617.4 mouse cells, GR-EGFP nuclear translocation imaging; test concentration mostly 20 µM; stimulated with dexamethasone, 1 µM; active compounds read low;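 active = plate z-score of nuclear minus cytoplasmic receptor signal below a set negative limit, without overly bright fluorescence or cell loss, cut at about -3.5 in these data, passing the limit was not always enough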;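 also: z-score of nuclear minus cytoplasmic ring GR-EGFP intensity difference per well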
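Medium: Induction medium lacking tetracycline, stripped serum | Probe or stimulus: 1.0 µM final dexamethasone stimulus | Schedule: 48 h induction, then 1 h compound, then 30 min agonist, 37 °C | Signal: Automated 10x imaging of fixed Hoechst-stained cells | Evaluation: Per-cell GR-EGFP intensity, nucleus versus surrounding cytoplasmic ring, well-averaged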
B2AR ag CP1: human beta-2 adrenergic receptor agonism, cherry pick; shares compounds with B2AR ag; Am2.2-beta2AR cells, FAP surface receptor, flow cytometry; active compounds read low; percent response (surface receptor), % at 10 µM; hit rate 25% among 1,100;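 active = surface receptor percent response at or below 58%, roughly 3 SD from nonfluorescent compounds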
B2AR FAP counter: counter-screen for beta-2AR agonists: fluorescence in Am2.2 cells; calls only at 10 µM; FAP fluorogen flow cytometry, fluorescence counterscreen; active compounds read low; shares compounds with B2AR ag; AID 588765; 1,100 tested, under 10 active;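 active = percent response below a set limit in fluorescence channel 1 and below 50% in channel 8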
Active calls of the source: *; i = inactive; · = no result given; + = active, no number; ! = not active in a repeat.

SMILES	UPR XBP1 act	B2AR ag	CHOP inh	CHOP UPR activ	pCIP destab	Dynein cargo inh	B2AR ag CP1	B2AR FAP counter
Cc1ccc(C(=O)Nc2cccc(C(F)(F)F)c2)cc1NC(=O)c1csc(-c2ccncc2)n1	-4.1	90.6*	-5.7	3.7	5.5	0.237	36.3*!	+!
c1cc2c3c(cccc3c1)NC1(CCCCC1)N2	-1.1	8.5	13.3	3.2	7.8	0.903	·	·
Cc1csc(NC(=O)CCc2c(C)nc3cc(-c4ccc(Cl)cc4)nn3c2C)n1	1.8	63.4*	88.5*	-0.6	-17.4	0.723	69.2	i
Cc1cc(C(=O)COC(=O)CNS(=O)(=O)c2ccc3ccccc3c2)c(C)n1-c1ccccc1	-0.8	46.9*	24.6	1.8	-6.0	0.313	98.0	i
COCCNC(=O)c1c(N)n(CCCn2ccnc2)c2nc3ccccc3nc12	1.3	64.9*	-19.9	-0.8	3.5	3.1	113.8	i
CC(Oc1cccc(Cl)c1)C(=O)Nc1nc(-c2ccccn2)cs1 (stereo unspecified)	3.2	0.9	·	2.0	·	·	·	·
Cc1ccccc1C(=O)NCCNc1ccc([N+](=O)[O-])cc1	-2.3	-4.8	-1.7	-0.6	-4.0	-0.786	·	·
O=C(NCc1ccc(N2CCCC2=O)cc1)c1cc(COc2c(F)cccc2F)on1	-1.8	-7.7	·	-0.6	-14.3	·	·	·
COCCNC(=O)C1CCC(=O)N1S(=O)(=O)c1ccc(C)cc1 (stereo unspecified)	-7.0	4.1	·	-2.1	-2.3	·	·	·
COC(=O)[C@@H](NC(=O)N1CCN(c2cccc(C(F)(F)F)c2)CC1)C(C)C	-1.0	2.9	9.9	-0.5	1.1	-0.371	·	·
CCCNc1nc(-c2ccccc2)c(C(=O)OCC)cc1C#N	8.1	50.4*	-0.7	-0.5	0.0	-0.151	103.3	i
Nc1ccc2oc(-c3ccccc3Cl)nc2c1	-1.4	-2.3	39.4	-1.1	1.1	0.0752	·	·
CN(Cc1cccs1)c1nc(-c2cccnc2)nc2ccccc12	3.0	102.7*	16.7	-0.4	-22.8	-0.202	2.7*	i
Cc1ccc(C(=O)OCC(=O)Nc2nc(-c3ccccc3)cs2)cc1NC(=O)c1ccco1	9.1	53.7*	38.9	3.1	-7.0	1.29	37.6*	i
COc1cccc(NC(=O)C(c2ccccc2)N2CCCCC2)c1 (stereo unspecified)	7.4	-1.5	-3.7	1.5	7.6	-1.2	105.3	i
Nc1cccc(C#Cc2ccc3c(=O)c4ccccc4oc3c2)c1	4.5	47.5*	·	4.6	·	·	27.8*	i
Cc1cc(C(C)(C)C)oc1C(=O)OCC(=O)NC1CCCCC1	3.7	-5.5	12.9	0.5	-6.9	-0.473	·	·
O=C(CCS(=O)(=O)c1ccc(Cl)cc1)Nc1nccs1	-2.6	-0.4	·	0.9	·	·	·	·
COCCN1C(=O)c2oc3ccccc3c(=O)c2C1c1cccc(O)c1 (stereo unspecified)	1.9	-13.7	34.2	-1.3	-11.1	0.882	·	·
COc1ccc(CCNCC(O)Cn2c3ccccc3c3ccccc32)cc1OC (stereo unspecified)	8.8	47.6*	16.2	-0.9	-1.5	0.478	53.0*	i
CCN(c1ccc2c(c1)OCO2)S(=O)(=O)c1cc(Br)cc2c1N(C(C)=O)CC2	-1.7	79.8*	46.0	-0.8	-3.2	-0.593	47.2*	i
CCCC(=O)N1CCN(c2ccc(NC(=O)c3ccc(Br)o3)cc2)CC1	-0.5	5.7	-2.7	4.3	2.0	-0.968	100.8	i
Oc1ccc(C=Nc2ccc(N3CCOCC3)cc2)c(O)c1	-1.5	4.7	28.3	-0.9	6.5	0.522	·	·
Cc1cc(Nc2ccccc2)nn1C(=O)c1ccc(Br)cc1	1.0	50.0*	69.5	-0.4	3.7	-0.611	121.2	i
CCOC(=O)C1CCN(S(=O)(=O)c2ccc3c(c2)N(C(C)=O)CC(C)S3)CC1 (stereo unspecified)	-6.2	49.7*	·	4.4	-33.4	·	78.1	i
SMILES	UPR XBP1 act	B2AR ag	CHOP inh	CHOP UPR activ	pCIP destab	Dynein cargo inh	B2AR ag CP1	B2AR FAP counter
Cc1ccc(S(=O)(=O)N2CCCC2C(=O)Nc2nc3ccccc3s2)cc1 (stereo unspecified)	1.0	-12.3	23.5	-0.7	9.9	3.08	·	·
O=C(NCCNc1ccc([N+](=O)[O-])cc1)c1ccccc1Br	-4.1	46.1*	3.4	-1.3	7.7	0.0286	105.0	i
COC(=O)c1c(NC(=O)CSc2ccccc2N)sc(C)c1C	2.6	9.7	5.7	-2.3	-7.6	-0.032	·	·
Cc1cc(C)n2nc(C(=O)Nc3ccc(S(=O)(=O)N4CCCCC4)cc3)nc2n1	-1.4	-0.5	14.8	1.0	-1.3	-0.508	·	·
CCOc1cc(CNc2ccc3c(c2)OCCO3)cc(Br)c1OC	2.9	45.8*	29.0	-4.7	-13.6	0.479	86.8	i
O=C(CSc1nc(-c2ccco2)cc(C(F)(F)F)n1)NCCc1ccccc1	-3.6	-12.4	57.3	-0.5	2.5	-0.113	·	·
CC1=NNC(=O)C1CCC(=O)N/N=C/c1ccc(Cl)cc1Cl (stereo unspecified)	0.9	-7.0	3.2	3.5	-0.4	-0.576	·	·
Cc1cc(C)n2nc(C(=O)Nc3cccc(S(=O)(=O)N(C)c4ccccc4)c3)nc2n1	0.8	74.5*	15.1	-0.1	1.9	-0.572	12.2*	i
Cc1ccccc1CN1C(=O)/C(=C\c2ccc(C(=O)NCCN3CCOCC3)cc2)Sc2ccccc21	-3.6	9.0	·	2.3	-10.9	·	·	·
CCCCN(C)CCNC(=O)C1CCN(S(=O)(=O)c2cccc3nsnc23)CC1	-3.2	-2.3	·	-2.6	-11.2	·	·	·
CCOC(=O)c1cn(C2CC2)c2c(F)c(NCCCN(C)C)c(F)cc2c1=O	2.2	63.9*	·	-0.8	·	·	37.8*	i
C/C=C1\C(=O)CC2C3CCC4=CC(=O)CC[C@]4(C)C3CC[C@]12C (stereo partly specified)	·	·	12.2	·	·	·	·	·
Cc1csc(NC(=O)CSc2nnc(-c3ccc(Cl)cc3)n2N)n1	-3.4	-2.4	26.6	0.7	-8.1	-0.308	·	·
N#CCNc1ccc([N+](=O)[O-])cc1C#N	-2.6	5.2	7.8	0.2	-0.6	0.292	·	·
O=C1CCCc2oc3c(c21)CCCC3	-1.7	-0.5	22.3	-2.1	-3.6	-0.205	·	·
O=C(CN1C(=O)CCC1=O)Nc1nc(-c2nc3ccccc3s2)cs1	-4.3	102.8*	11.9	2.8	6.9	-1.28	9.2*	i
COc1cc(C(=O)Nc2nc3ccccc3s2)ccc1OCc1c(C)noc1C	4.5	53.1*	59.2	1.0	-4.0	0.657	108.4	i
C=CCc1cc(Cl)ccc1OCCCNC(C)C	1.5	62.3*	15.2	2.3	2.0	-0.463	98.5	i
COc1cc(-n2c(N)c(C(=O)NCc3ccco3)c3nc4ccccc4nc32)cc(OC)c1OC	-0.2	5.6	23.0	3.0	-9.2	1.62	·	·
